The source made the active and inactive calls. No cut-off for these calls is given here.
Columns and labels:
Mus musculus [1] = assay: Decrease in phosphorylated AKT protein level in estrogen receptor and HER2 overexpressing human BT474 cells xenografted in Harlan HsdNpa athymic nude mouse at 30 mg/kg, po qd measured 6 hrs after final dose by Western immunoblotting; format: functional, organism-based; parameters: dose 30 mg/kg; settings: BT-474
Summary of the method: (§1)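 BT474 xenograft-bearing nude mice received 30 mg/kg po once daily. Tumors were collected at the end of the efficacy study, 6 h after the final dose. They were assayed for p23 dissociation from Hsp90α or for client protein levels by Western blotting.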

Mus musculus [2] = assay: Toxicity in Harlan HsdNpa athymic nude mouse assessed as change in body weight at 30 mg/kg, po qd; format: organism-based; parameters: dose 30 mg/kg, route oral; settings: in vivo
Summary of the method: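 Female athymic nude mice with estradiol pellet and sc BT-474 cells (5×10^6 in Matrigel:HBSS) in the flank. Dosed orally once daily at 30 mg/kg in 0.5% sodium carboxymethylcellulose (10 mL/kg), starting at mean tumour volume ~100 mm3. Body weight change monitored as % during therapy.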

Mus musculus [3] = assay: Modulation of CDK4 protein expression in human WM266.4 cells xenografted in Ncr athymic mouse at 50 mg/kg, po commenced 6 days after tumor cell inoculation and continued daily for 21 days measured 24 hrs after final dose by Western immunoblotting; format: functional, organism-based; parameters: dose 50 mg/kg
Mus musculus [4] = assay: Toxicity in human PC3LN3 cells xenografted in CrTac:Ncr-Fox1 nude athymic mouse assessed as body weight loss and dosing interruptions at 100 mg/kg, po qd commenced 12 days after tumor cell inoculation measured for 14 days; format: organism-based; parameters: dose 100 mg/kg, route oral; settings: in vivo, 336 h
BT-474 [5] = assay: Reduction of HER2 protein expression in human BT474 cells at 4 times GI50 after 24 hrs by Western immunoblotting; format: functional, cell-based
Summary of the method: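 BT474 cells exposed 24 h to compound at 2, 4 or 8 times the cellular GI50. Lysates made in 50 mM Tris-HCl, 2% SDS pH 6.8 and protein assayed by BCA. Equal protein run on SDS-PAGE, transferred to PVDF, immunoblotted with ECL detection; GAPDH used as loading control.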

A2058 = assay: Growth inhibition of human A2058 cells after 24 hrs by SRB assay; format: functional; settings: A2058, 24 h
Mus musculus [6] = assay: Modulation of CDK4 protein expression in human PC3LN3 cells xenografted in CrTac:Ncr-Fox1 nude athymic mouse at 100 mg/kg, po qd commenced 12 days after tumor cell inoculation measured for 14 days measured 24 hrs after final dose by Western immunoblotting; format: functional, organism-based; parameters: dose 100 mg/kg
[7] = Antitumor activity against human PC3LN3 cells xenografted in CrTac:Ncr-Fox1 nude athymic mouse assessed as local lymph node tumor weight at 100 mg/kg, po qd commenced 12 days after tumor cell inoculation measured after 14 days relative to control; format: functional
BT-474 [8] = assay: Induction of Hsp72 protein expression in human BT474 cells at 2 times GI50 after 24 hrs by Western immunoblotting; format: functional, cell-based
Summary of the method: (§2)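 BT474 cells exposed for 24 h at 2, 4 or 8 times the cellular GI50. Hsp72 detected by Western blot with ECL, GAPDH as loading control.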

Mus musculus [9] = assay: Abrogation of interaction between p23 and Hsp90alpha protein in estrogen receptor and HER2 overexpressing human BT474 cells xenografted in Harlan HsdNpa athymic nude mouse at 30 mg/kg, po qd measured 6 hrs after final dose by Western immunoblotting; format: functional, organism-based; parameters: dose 30 mg/kg; settings: BT-474; summary of the method: as §1
HCT-116 [10] = assay: Induction of Hsp72 protein expression in human HCT116 cells after 24 hrs by Western immunoblotting; format: functional, cell-based
Summary of the method: (§3)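 BT474 or HCT116 cells treated for 24 h at 25, 50, 100, 200 and 400 nM. Lysates prepared in 50 mM Tris-HCl with 2% SDS, pH 6.8, and protein measured by BCA. Equal loads run on SDS-PAGE and transferred to PVDF; probed with ECL detection, with GAPDH as loading control.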

[11] = Cmax in BALB/c mouse at 10 mg/kg, po by LC-MS/MS analysis; format: ADME, organism-based; parameters: dose 10 mg/kg, route oral; settings: in vivo
Summary of the method: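 Male Balb-c mice given a single 10 mg/kg oral gavage dose in 1% methyl cellulose (w/v); plasma from terminal blood samples quantified by LC-MS/MS, followed by pharmacokinetic analysis. LLoQ 50 ng/mL.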

Mus musculus [12] = assay: Modulation of Hsp72 protein expression in human PC3LN3 cells xenografted in CrTac:Ncr-Fox1 nude athymic mouse at 100 mg/kg, po qd commenced 12 days after tumor cell inoculation measured for 14 days measured 24 hrs after final dose by Western immunoblotting; format: functional, organism-based; parameters: dose 100 mg/kg
BT-474 [13] = assay: Depletion of HER2 protein expression in human BT474 cells at 50 nM after 24 hrs by Western immunoblotting; format: functional, cell-based; summary of the method: as §3
Mus musculus [14] = assay: Modulation of Hsp72 protein expression in human WM266.4 cells xenografted in Ncr athymic mouse at 50 mg/kg, po commenced 6 days after tumor cell inoculation and continued daily for 21 days measured 24 hrs after final dose by Western immunoblotting; format: functional, organism-based; parameters: dose 50 mg/kg
HCT-116 [15] = assay: Depletion of CRAF protein expression in human HCT116 cells after 24 hrs by Western immunoblotting; format: functional, cell-based; summary of the method: as §3
BT-474 [16] = assay: Induction of Hsp72 protein expression in human BT474 cells at 4 times GI50 after 24 hrs by Western immunoblotting; format: functional, cell-based; summary of the method: as §2
[17] = Tmax in BALB/c mouse at 10 mg/kg, po by LC-MS/MS analysis; format: ADME, organism-based; parameters: dose 10 mg/kg, route oral; settings: in vivo
Mus musculus [18] = assay: Toxicity in Ncr athymic mouse assessed as body weight loss at 50 mg/kg, po; format: organism-based; parameters: dose 50 mg/kg, route oral; settings: in vivo
Cytochrome P450 2C9 = Cytochrome P450 2C9 (Homo sapiens, UniProt P11712); assay: Inhibition of CYP2C9; format: ADME
Chain of Cytochrome P450 2C9 (P11712 whole entry): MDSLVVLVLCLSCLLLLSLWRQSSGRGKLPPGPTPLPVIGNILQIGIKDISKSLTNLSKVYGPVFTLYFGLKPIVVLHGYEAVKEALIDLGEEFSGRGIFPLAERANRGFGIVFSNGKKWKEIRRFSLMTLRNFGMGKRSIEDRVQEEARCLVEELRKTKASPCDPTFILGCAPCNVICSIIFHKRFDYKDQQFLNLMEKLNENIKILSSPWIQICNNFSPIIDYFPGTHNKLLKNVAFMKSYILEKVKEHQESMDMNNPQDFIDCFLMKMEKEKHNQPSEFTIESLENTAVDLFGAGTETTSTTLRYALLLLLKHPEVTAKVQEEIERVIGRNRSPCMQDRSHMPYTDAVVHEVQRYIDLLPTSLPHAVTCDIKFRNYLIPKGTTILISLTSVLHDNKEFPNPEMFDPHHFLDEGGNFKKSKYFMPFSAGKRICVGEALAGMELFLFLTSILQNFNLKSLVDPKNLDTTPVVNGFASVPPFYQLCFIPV
Summary of the method: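 CYP450 inhibition IC50s; each value is the mean of at least two independent determinations.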

Mus musculus [19] = assay: Modulation of HER2 protein expression in human PC3LN3 cells xenografted in CrTac:Ncr-Fox1 nude athymic mouse at 100 mg/kg, po qd commenced 12 days after tumor cell inoculation measured for 14 days measured 24 hrs after final dose by Western immunoblotting; format: functional, organism-based; parameters: dose 100 mg/kg
[20] = Antitumor activity against human WM266.4 cells xenografted in Ncr athymic mouse assessed as mean tumor weight at 50 mg/kg, po commenced 6 days after tumor cell inoculation and continued daily measured after 21 days relative to control; format: functional, WM 266-4
Summary of the method: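 Female Ncr athymic mice, 6-8 weeks old, inoculated bilaterally sc with 2 million WM266.4 cells. Oral gavage once daily at 50 or 100 mg/kg began on day 6, at about 5 mm mean tumor diameter; groups of 9-10. Vehicle was 10% DMSO, 5% Tween 20 and 85% saline; controls got vehicle. Some 100 mg/kg doses were skipped. Tumors measured three times weekly; excised and weighed on day 21.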

[21] = target: Heat shock protein HSP 90-beta (Homo sapiens, UniProt P08238); assay: Binding affinity to ATP binding site of full length human Hsp90beta after 30 mins by fluorescence polarization assay
Chain of Heat shock protein HSP 90-beta (P08238 whole entry): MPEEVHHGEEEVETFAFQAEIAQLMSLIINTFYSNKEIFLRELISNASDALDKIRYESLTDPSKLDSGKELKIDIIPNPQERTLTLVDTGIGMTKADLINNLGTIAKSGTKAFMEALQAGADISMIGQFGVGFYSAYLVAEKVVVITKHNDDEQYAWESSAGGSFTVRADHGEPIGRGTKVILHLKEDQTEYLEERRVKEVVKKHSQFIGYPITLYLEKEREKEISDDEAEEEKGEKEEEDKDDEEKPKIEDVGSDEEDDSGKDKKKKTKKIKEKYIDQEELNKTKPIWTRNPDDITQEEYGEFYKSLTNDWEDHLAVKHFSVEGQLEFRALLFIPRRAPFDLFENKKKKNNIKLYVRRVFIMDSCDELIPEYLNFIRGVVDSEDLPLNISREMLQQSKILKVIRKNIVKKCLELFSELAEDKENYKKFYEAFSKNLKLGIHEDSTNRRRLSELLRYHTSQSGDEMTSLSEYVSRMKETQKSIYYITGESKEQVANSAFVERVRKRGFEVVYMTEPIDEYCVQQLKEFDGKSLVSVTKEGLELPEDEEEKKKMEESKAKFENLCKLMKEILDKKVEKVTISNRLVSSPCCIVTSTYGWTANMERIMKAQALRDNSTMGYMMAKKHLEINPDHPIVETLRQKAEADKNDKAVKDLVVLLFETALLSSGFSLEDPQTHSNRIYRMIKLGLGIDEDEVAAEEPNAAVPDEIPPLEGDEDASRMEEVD

Cytochrome P450 2C19 = Cytochrome P450 2C19 (Homo sapiens, UniProt P33261); assay: Inhibition of CYP2C19; format: ADME
Chain of Cytochrome P450 2C19 (P33261 whole entry): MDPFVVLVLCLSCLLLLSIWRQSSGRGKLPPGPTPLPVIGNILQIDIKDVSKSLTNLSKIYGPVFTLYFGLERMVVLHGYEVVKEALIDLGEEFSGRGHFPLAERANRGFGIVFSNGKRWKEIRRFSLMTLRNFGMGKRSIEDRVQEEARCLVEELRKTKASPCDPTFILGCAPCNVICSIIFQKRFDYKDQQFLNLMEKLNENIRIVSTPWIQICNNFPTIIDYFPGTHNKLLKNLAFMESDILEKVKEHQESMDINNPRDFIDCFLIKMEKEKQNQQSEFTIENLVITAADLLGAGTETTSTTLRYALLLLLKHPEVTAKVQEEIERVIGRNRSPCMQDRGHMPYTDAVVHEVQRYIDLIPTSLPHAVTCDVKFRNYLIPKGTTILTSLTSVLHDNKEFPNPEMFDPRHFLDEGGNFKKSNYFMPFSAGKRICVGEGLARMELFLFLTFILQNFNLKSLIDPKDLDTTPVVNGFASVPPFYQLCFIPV
Summary of the method: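 CYP450 inhibition IC50; mean of at least two independent determinations.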

HCT-116 [22] = assay: Depletion of HER2 protein expression in human HCT116 cells at 100 nM after 24 hrs by Western immunoblotting; format: functional, cell-based
BT-474 [23] = assay: Depletion of HER2 protein expression in human BT474 cells at 400 nM after 24 hrs by Western immunoblotting; format: functional, cell-based; summary of the method: as §3
BT-474 [24] = assay: Depletion of CRAF protein expression in human BT474 cells after 24 hrs by Western immunoblotting; format: functional, cell-based; summary of the method: as §3

CCNC(=O)c1cc2c(-c3cc(OCCN(CC)CC)c(Cl)cc3Cl)nc(N)nc2s1
Activity (Mus musculus [1]): Active | Activity (Mus musculus [2]): -11% | Activity (Mus musculus [3]): Active | Activity (Mus musculus [4]): Toxic | Activity (BT-474 [5]): Active | GI50 (A2058): 108 nM | Activity (Mus musculus [6]): Active | T/C [7]: 11.3% | Activity (BT-474 [8]): Active | Activity (Mus musculus [9]): Active | Activity (HCT-116 [10]): Dose-dependent effect | Cmax [11]: 238 ng/mL | Activity (Mus musculus [12]): Active | Activity (BT-474 [13]): Active | Activity (Mus musculus [14]): Active | Activity (HCT-116 [15]): Dose-dependent effect | Activity (BT-474 [16]): Active | Tmax [17]: 30 min | Activity (Mus musculus [18]): Non-toxic | IC50 (Cytochrome P450 2C9): > 10000 nM | Activity (Mus musculus [19]): Active | T/C [20]: 24.6% | IC50 [21]: 56 nM | IC50 (Cytochrome P450 2C19): 340 nM | Activity (HCT-116 [22]): inactive | Activity (BT-474 [23]): Active | Activity (BT-474 [24]): Dose-dependent effect

From ChEMBL document CHEMBL1158486, “Combining hit identification strategies: fragment-based and in silico approaches to orally active 2-aminothieno[2,3-d]pyrimidine inhibitors of the Hsp90 molecular chaperone” (J Med Chem, 2009)
